Results on 17 molecules are retold here after ChEMBL document CHEMBL1125061, “Antitumor agents. 111. New 4-hydroxylated and 4-halogenated anilino derivatives of 4'-demethylepipodophyllotoxin as potent inhibitors of human DNA topoisomerase II” (1990).

Experiment [1] deals with T1, DNA topoisomerase II (Homo sapiens) (UniProt P11388+Q02880). In words: Inhibition of DNA topoisomerase II at 100 uM. Format: protein assay. Summed up:
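Human DNA topoisomerase II inhibition, tested at 25, 50 and 100 μM. […] The ID₅₀ is set from the degree of inhibition across the three concentrations.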

The species named for a further experiment is Homo sapiens. As to the kind of experiment: Cellular protein-DNA complex formation at 10 uM. Format: functional. The arrangement: reference not given here.
The nature of experiment [2]: In vitro cytotoxicity against KB cells after a 3-day incubation. It counts as functional. Particulars: Homo sapiens, 72 h, read-out: ID50 (the source's name). Summed up: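 KB cell culture, 3-day incubation with drug; read-out was cell number. ID50 taken as the concentration giving a 50% reduction in cell number.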
Experiment [3] deals with T1, DNA topoisomerase II (Homo sapiens). As to the kind of experiment: Evaluated for inhibitory activity against DNA topoisomerase II. It counts as protein assay.

On to `COc1cc([C@@H]2c3cc4c(cc3[C@@H](Nc3ccccc3Cl)[C@H]3COC(=O)[C@H]23)OCO4)cc(OC)c1O`, for which the inhibition (commonly the percentage by which the read-out fell short of the control) in experiment [1] was found to be 25%. For the same molecule, in the experiment filed under Homo sapiens, the Complex formation is reported as 32%. Further, the IC50 in experiment [2] amounted to 2340 nM.
Turning to `COc1cc([C@@H]2c3cc4c(cc3[C@@H](Nc3cccc(O)c3)[C@H]3COC(=O)[C@H]23)OCO4)cc(OC)c1O`, the inhibition in experiment [1] was > 75%. Moreover, the Complex formation in the experiment filed under Homo sapiens amounted to 290%. Besides, the ID50 in experiment [3] is 5000 nM. Moreover, in experiment [2], the IC50 was 450 nM.
In the case of `COc1cc([C@@H]2c3cc4c(cc3[C@@H](Nc3ccc(O)cc3)[C@H]3COC(=O)[C@H]23)OCO4)cc(OC)c1O`, the inhibition in experiment [1] amounted to 75%. Also, in the experiment listed under Homo sapiens, the Complex formation is 211%. In experiment [3], this molecule yielded an ID50 of 25000 nM. In addition, the IC50 in experiment [2] was found to be 2260 nM.
On the same counts, the results for `COc1cc([C@@H]2c3cc4c(cc3[C@@H](Nc3ccc(F)cc3)[C@H]3COC(=O)[C@H]23)OCO4)cc(OC)c1O` are > 75%, 213%, 10000 nM and 240 nM.
In turn, `COc1cc([C@@H]2c3cc4c(cc3[C@@H](Nc3cccc(Cl)c3)[C@H]3COC(=O)[C@H]23)OCO4)cc(OC)c1O` registered an inhibition in experiment [1] of 50%. In the experiment listed under Homo sapiens, this molecule returned a Complex formation of 51%. Also, the IC50 in experiment [2] turned out to be 2290 nM.
For `COc1cc([C@@H]2c3cc4c(cc3[C@@H](Nc3cccc(O)c3)[C@H]3COC(=O)[C@H]23)OCO4)cc(OC)c1OC`, the inhibition in experiment [1] amounted to 25%. The Complex formation in the experiment listed under Homo sapiens came out at 37%. In experiment [2], the IC50 turned out to be 310 nM.
For `COc1cc([C@@H]2c3cc4c(cc3[C@@H](Nc3cccc(Br)c3)[C@H]3COC(=O)[C@H]23)OCO4)cc(OC)c1O`, in that order: 25%, 62% and 2360 nM.
The molecule `COc1cc([C@@H]2c3cc4c(cc3[C@@H](Nc3ccc(O)cc3)[C@H]3COC(=O)[C@H]23)OCO4)cc(OC)c1OC` came in with an inhibition in experiment [1] of 25%. The molecule further came in with a Complex formation in the experiment listed under Homo sapiens of 21%. Besides, in experiment [2], the IC50 is 590 nM.
On to `COc1cc([C@@H]2c3cc4c(cc3[C@@H](Nc3ccc(I)cc3)[C@H]3COC(=O)[C@H]23)OCO4)cc(OC)c1O`, for which the inhibition in experiment [1] stood at 25%. The same molecule came in with a Complex formation in the experiment filed under Homo sapiens of 64%. Also, in experiment [2], the IC50 came out at 340 nM.
`COc1cc([C@@H]2c3cc4c(cc3[C@@H](Nc3ccc(Cl)cc3)[C@H]3COC(=O)[C@H]23)OCO4)cc(OC)c1O`: in experiment [1], the inhibition stood at 75%. This molecule also came in with a Complex formation in the experiment filed under Homo sapiens of 99%. This molecule also yielded an ID50 in experiment [3] of 50000 nM. Also, the IC50 in experiment [2] was found to be 220 nM.
With `COc1cc([C@@H]2c3cc4c(cc3[C@@H](Nc3ccccc3O)[C@H]3COC(=O)[C@H]23)OCO4)cc(OC)c1OC`, the inhibition in experiment [1] stood at 25%. In addition, the Complex formation in the experiment filed under Homo sapiens was determined as 6%. The IC50 in experiment [2] was 4110 nM.
With `COc1cc([C@@H]2c3cc4c(cc3[C@@H](Nc3cccc(F)c3)[C@H]3COC(=O)[C@H]23)OCO4)cc(OC)c1O`, the inhibition in experiment [1] came out at 75%. This molecule also registered a Complex formation in the experiment listed under Homo sapiens of 158%. The ID50 in experiment [3] is 50000 nM. The IC50 in experiment [2] turned out to be 230 nM.
On the same counts, the results for `COc1cc([C@@H]2c3cc4c(cc3[C@@H](O[C@@H]3O[C@@H]5CO[C@@H](C)O[C@H]5[C@H](O)[C@H]3O)[C@H]3COC(=O)[C@H]23)OCO4)cc(OC)c1O` [ETOPOSIDE] are 75%, 100%, 50000 nM and 200 nM.
In the case of `COc1cc([C@@H]2c3cc4c(cc3[C@@H](Nc3ccc(Br)cc3)[C@H]3COC(=O)[C@H]23)OCO4)cc(OC)c1O`, in experiment [1], the inhibition was found to be 50%. This molecule also came in with a Complex formation in the experiment listed under Homo sapiens of 179%. In experiment [3], this molecule yielded an ID50 of 100000 nM. Also, in experiment [2], the IC50 was 220 nM.
Take `COc1cc([C@@H]2c3cc4c(cc3[C@@H](Nc3ccccc3F)[C@H]3COC(=O)[C@H]23)OCO4)cc(OC)c1O`: in experiment [1], the inhibition turned out to be 50%. In the experiment listed under Homo sapiens, the Complex formation is recorded as 121%. Besides, the IC50 in experiment [2] worked out at 250 nM.
In experiment [1], `COc1cc([C@@H]2c3cc4c(cc3[C@@H](Nc3cc(F)cc(F)c3)[C@H]3COC(=O)[C@H]23)OCO4)cc(OC)c1O` yielded an inhibition of 50%. The molecule also showed a Complex formation in the experiment listed under Homo sapiens of 115%. In addition, the ID50 in experiment [3] was 50000 nM. In addition, the IC50 in experiment [2] came out at 1080 nM.
For `COc1cc([C@@H]2c3cc4c(cc3[C@@H](Nc3ccccc3O)[C@H]3COC(=O)[C@H]23)OCO4)cc(OC)c1O`, in experiment [1], the inhibition is > 75%. In the experiment listed under Homo sapiens, the Complex formation is 151%. In experiment [3], this molecule yielded an ID50 of 25000 nM. For the same molecule, the IC50 in experiment [2] is 4540 nM.
